In brackets after ≈: the same amount, converted by molar mass.
How the values were obtained:
[1] = Solubility calculated with ACD/I-lab at pH 7.4; conditions: read-out: S
[2] = molecular target: T1, Cytochrome P450 11B2, mitochondrial (Homo sapiens, UniProt P19099); test: Percent inhibition against human cytochrome P450 11B2 expressed in fission yeast, incubated with [14C]deoxycorticosterone; parameters: concentration or dose not given beside the values
T1 sequence (P19099 whole entry): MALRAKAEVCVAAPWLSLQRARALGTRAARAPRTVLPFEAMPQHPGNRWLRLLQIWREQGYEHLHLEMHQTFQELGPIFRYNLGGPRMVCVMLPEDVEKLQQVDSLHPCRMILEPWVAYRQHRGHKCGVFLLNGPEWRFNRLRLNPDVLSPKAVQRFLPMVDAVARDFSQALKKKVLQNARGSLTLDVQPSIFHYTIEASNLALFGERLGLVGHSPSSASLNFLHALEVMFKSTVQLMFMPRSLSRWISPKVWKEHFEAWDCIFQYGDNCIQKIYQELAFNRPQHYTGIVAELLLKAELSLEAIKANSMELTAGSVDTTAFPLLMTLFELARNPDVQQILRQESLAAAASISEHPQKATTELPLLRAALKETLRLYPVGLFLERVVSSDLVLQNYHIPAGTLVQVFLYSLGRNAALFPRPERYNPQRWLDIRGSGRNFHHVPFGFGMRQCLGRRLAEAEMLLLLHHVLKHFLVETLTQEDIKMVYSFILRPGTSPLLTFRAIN

Cytochrome P450 2D6 = Cytochrome P450 2D6 (Homo sapiens, UniProt P10635); test: Inhibition percent against human hepatic cytochrome P450 2D6 enzyme at 20 nM concentration; no inhibition
[3] = molecular target: T2, Cytochrome P450 11B1, mitochondrial (Homo sapiens, UniProt P15538); test: Inhibitory concentration against human cytochrome P450 11B1 expressed in V79 MZh hamster lung fibroblasts, incubated with [14C]deoxycorticosterone
T2 sequence (P15538 whole entry): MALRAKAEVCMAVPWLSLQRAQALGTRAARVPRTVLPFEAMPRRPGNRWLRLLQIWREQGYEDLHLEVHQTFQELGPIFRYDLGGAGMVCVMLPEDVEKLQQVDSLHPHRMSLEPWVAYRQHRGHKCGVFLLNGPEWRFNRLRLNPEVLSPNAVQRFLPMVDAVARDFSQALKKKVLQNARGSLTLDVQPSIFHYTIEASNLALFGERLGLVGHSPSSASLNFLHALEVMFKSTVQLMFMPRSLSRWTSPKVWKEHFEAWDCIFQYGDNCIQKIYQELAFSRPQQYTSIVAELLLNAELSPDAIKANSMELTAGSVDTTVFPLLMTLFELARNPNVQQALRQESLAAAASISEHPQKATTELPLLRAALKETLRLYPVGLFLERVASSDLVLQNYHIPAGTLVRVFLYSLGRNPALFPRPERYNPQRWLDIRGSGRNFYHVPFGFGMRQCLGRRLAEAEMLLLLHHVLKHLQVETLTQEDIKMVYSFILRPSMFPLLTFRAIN

Cytochrome P450 3A4 = Cytochrome P450 3A4 (Homo sapiens, UniProt P08684); test: Inhibition percent against human hepatic cytochrome P450 3A4 enzyme at 50 uM concentration; no inhibition; assay type: ADME
Homo sapiens = species on record: Homo sapiens; test: Ratio between inhibitory concentration of cytochrome P450 11B1 to cytochrome P450 11B2
Summary of the method: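 Confluent V79 MZh hamster lung fibroblasts expressing human CYP11B1 or CYP11B2, in DMEM. Preincubated 60 min at 37 °C with inhibitor at three or more concentrations. [4-14C]11-deoxycorticosterone substrate, 100 nM. Incubation 120 min for CYP11B1 and 40 min for CYP11B2; controls without inhibitor. Ethyl acetate extraction, then HPTLC with phosphoimager quantification, giving IC50.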

[4] = molecular target: T1, Cytochrome P450 11B2, mitochondrial; test: Inhibitory concentration against human cytochrome P450 11B2 expressing in V79 MZh cells using [14C]deoxycorticosterone as substrate measured by screening assay; assay type: cell-based
[5] = molecular target: T1, Cytochrome P450 11B2, mitochondrial; test: Inhibitory concentration against human cytochrome P450 11B2 expressed in V79 MZh hamster lung fibroblasts, incubated with [14C]deoxycorticosterone
CYP11B1 = molecular target: T3, CYP11B1 (Homo sapiens, UniProt P15538); test: Inhibitory concentration against human cytochrome P450 11B1 expressed in V79 MZh hamster lung fibroblasts, incubated with [14C]deoxycorticosterone; conditions: human, V79 MZh hamster lung fibroblasts expressing human CYP11B1, probe [14C]deoxycorticosterone
T3 sequence (P15538 whole entry): T2 sequence (P15538 whole entry)

[6] = molecular target: T4, Steroid 17-alpha-hydroxylase/17,20 lyase (Homo sapiens, UniProt P05093); test: Percent inhibition against recombinant human cytochrome P450 17A1 using progesterone; parameters: concentration or dose not given beside the values
T4 sequence (P05093 whole entry): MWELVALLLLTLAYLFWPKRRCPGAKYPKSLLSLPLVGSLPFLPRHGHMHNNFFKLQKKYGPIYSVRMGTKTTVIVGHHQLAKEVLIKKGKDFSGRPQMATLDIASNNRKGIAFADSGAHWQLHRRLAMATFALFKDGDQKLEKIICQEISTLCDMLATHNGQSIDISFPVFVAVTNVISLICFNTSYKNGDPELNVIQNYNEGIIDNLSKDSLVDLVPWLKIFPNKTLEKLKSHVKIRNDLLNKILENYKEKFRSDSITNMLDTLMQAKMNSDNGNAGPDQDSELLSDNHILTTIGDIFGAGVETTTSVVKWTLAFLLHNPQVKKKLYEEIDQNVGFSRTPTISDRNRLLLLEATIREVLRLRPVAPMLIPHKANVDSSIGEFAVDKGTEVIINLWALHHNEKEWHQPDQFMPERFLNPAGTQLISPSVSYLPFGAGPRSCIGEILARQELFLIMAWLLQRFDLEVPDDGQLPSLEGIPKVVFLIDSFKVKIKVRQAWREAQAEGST

Aromatase = molecular target: T5, Aromatase (Homo sapiens, UniProt P11511)
T5 sequence (P11511 whole entry): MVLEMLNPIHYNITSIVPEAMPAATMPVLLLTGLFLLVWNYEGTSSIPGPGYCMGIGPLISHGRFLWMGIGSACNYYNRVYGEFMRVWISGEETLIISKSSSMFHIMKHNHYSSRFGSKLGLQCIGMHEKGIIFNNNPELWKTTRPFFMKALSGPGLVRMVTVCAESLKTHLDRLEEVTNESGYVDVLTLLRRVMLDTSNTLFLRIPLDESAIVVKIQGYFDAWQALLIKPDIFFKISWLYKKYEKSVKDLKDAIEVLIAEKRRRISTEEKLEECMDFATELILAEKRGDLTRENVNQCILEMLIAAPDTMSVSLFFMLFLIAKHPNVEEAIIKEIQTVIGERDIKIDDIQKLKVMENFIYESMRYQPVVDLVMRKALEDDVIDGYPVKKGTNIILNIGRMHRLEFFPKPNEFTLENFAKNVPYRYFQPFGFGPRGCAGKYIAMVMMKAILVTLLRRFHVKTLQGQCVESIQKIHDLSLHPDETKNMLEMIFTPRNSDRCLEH

Sequence of Cytochrome P450 3A4 (P08684 whole entry): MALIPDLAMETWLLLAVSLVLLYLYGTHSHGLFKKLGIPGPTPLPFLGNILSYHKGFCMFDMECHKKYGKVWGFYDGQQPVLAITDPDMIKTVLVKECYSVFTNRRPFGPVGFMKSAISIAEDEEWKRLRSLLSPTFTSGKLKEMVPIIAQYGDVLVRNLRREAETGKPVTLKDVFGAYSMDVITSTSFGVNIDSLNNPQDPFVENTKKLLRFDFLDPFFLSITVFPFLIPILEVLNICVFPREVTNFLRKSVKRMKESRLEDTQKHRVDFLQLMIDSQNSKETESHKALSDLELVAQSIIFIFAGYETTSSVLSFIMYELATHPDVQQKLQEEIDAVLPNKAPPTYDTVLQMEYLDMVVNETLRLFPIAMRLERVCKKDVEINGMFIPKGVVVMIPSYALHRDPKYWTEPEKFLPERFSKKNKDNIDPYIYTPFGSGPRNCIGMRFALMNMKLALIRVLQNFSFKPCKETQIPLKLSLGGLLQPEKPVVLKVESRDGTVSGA
Sequence of Cytochrome P450 2D6 (P10635 whole entry): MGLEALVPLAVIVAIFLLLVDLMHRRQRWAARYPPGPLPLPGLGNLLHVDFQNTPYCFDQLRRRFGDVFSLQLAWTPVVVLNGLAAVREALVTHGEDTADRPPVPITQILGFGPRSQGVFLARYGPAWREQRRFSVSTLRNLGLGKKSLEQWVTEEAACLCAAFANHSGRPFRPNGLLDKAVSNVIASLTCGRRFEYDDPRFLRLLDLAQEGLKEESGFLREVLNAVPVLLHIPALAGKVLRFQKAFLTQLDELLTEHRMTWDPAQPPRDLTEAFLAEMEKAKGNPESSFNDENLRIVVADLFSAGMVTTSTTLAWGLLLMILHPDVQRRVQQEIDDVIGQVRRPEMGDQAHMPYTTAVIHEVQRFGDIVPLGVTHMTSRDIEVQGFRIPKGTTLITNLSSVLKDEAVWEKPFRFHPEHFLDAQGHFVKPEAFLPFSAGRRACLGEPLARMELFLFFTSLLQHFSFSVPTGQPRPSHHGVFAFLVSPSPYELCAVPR

Row | SMILES | solubility [1] [µM] | Inhibition [2] [%] | IC50 [3] [nM] | Selectivity factor (Homo sapiens) | also measured
1 | Oc1ccc2cc(-c3cccnc3)ccc2c1 | 230 (≈ 50.9 µg/mL) |  |  |  | 
2 | c1cncc(-c2cnc3ccccc3n2)c1 |  | 13 |  |  | 
3 | COc1ccc2cc(-c3cccnc3)ccc2c1-c1cccnc1 |  | 9 |  |  | 
4 | NC(=O)c1ccc2cc(-c3cccnc3)ccc2c1 |  | 0 |  |  | 
5 | CCOc1ccc2cc(-c3cccnc3)ccc2c1 |  |  | 5420 | 451 | Inhibition (Cytochrome P450 2D6): Not Active; Inhibition (Cytochrome P450 3A4): Not Active
6 | c1cncc(-c2ccc3ccccc3c2)c1 | 200 (≈ 41.1 µg/mL) |  |  |  | 
7 | COc1ccc2cc(-c3ccncc3)ccc2c1 |  | 0 |  |  | 
8 | c1ccc2cc(-n3ccnc3)ccc2c1 | 280 (≈ 54.4 µg/mL) |  | 1320 |  | IC50 [4]: 38.5 nM; IC50 [5]: 39 nM
9 | c1ccc2cc(-c3cnc[nH]3)ccc2c1 |  | 41 |  | 0.7 | IC50 (CYP11B1): 207 nM; IC50 [5]: 296 nM
10 | c1cncc(-c2cc3ccccc3c3ccccc23)c1 |  | 27 | 7550 |  | 
11 | COc1ccc2cc(-c3cccnc3)ccc2c1 | 79 (≈ 18.6 µg/mL) |  |  |  | Inhibition [6]: 72%
12 | Cn1cncc1-c1ccc2ccccc2c1 |  | 28 |  |  | 
13 | Brc1ccc2cc(-c3cccnc3)ccc2c1 | 1.3 (≈ 0.369 µg/mL) |  | 2940 | 196 | IC50 (Aromatase): > 36000 nM
14 | COC(=O)c1ccc2cc(-c3cccnc3)ccc2c1 | 71 (≈ 18.7 µg/mL) | 74 |  | 145 | IC50 [5]: 72 nM
15 | N#Cc1ccc(C2CCCc3cncn32)cc1 (stereo not drawn) [FADROZOLE] |  |  |  |  | Inhibition [6]: 5%
16 | c1ccc(COc2ccc3cc(-c4cccnc4)ccc3c2)cc1 |  | 3 |  |  | 
17 | COc1cc2ccccc2cc1-c1cccnc1 |  | 30 |  |  | IC50 [4]: > 500 nM
18 | COc1ccc2ccc(-c3cccnc3)c(Cl)c2c1 | 14 (≈ 3.78 µg/mL) |  | 2720 | 94 | Inhibition [6]: 94%; IC50 (Aromatase): > 36000 nM
19 | COc1ccc2cc(-c3cccnc3)ccc2c1Cl | 7.6 (≈ 2.05 µg/mL) |  | 2520 | 192 | 
20 | COc1cc2ccccc2cc1-n1ccnc1 |  | 87 | 81 | 4 | IC50 [4]: 19.1 nM; IC50 [5]: 19 nM
21 | N#Cc1ccc2cc(-c3cccnc3)ccc2c1 | 160 (≈ 36.8 µg/mL) |  |  | 238 | Inhibition [6]: 73%; IC50 (Aromatase): > 36000 nM
22 | COc1ccc2cc(-n3ccnc3)ccc2c1 |  | 49 | 849 | 4 | IC50 [4]: 218 nM; IC50 [5]: 218 nM
23 | c1ccc2cc(-c3cnco3)ccc2c1 |  | 11 |  | 66 | IC50 [5]: 12 nM
24 | COc1ccc2c(Cl)c(-c3cccnc3)ccc2c1Cl | 7.2 (≈ 2.19 µg/mL) |  | 4900 | 174 | Inhibition [6]: 83%
25 | c1ccc2ncc(-n3ccnc3)cc2c1 |  | 17 | 6340 | 10 | IC50 [5]: 604 nM
26 | CCCOc1ccc2cc(-c3cccnc3)ccc2c1 |  | 36 |  |  | 
27 | COc1ccc2cc(-c3cccnc3)ccc2c1Br | 39 (≈ 12.3 µg/mL) |  | 4480 | 136 | 
28 | CNC(=O)c1ccc2cc(-c3cccnc3)ccc2c1 |  | 0 |  |  | 

From ChEMBL document CHEMBL1141125, “Heteroaryl-substituted naphthalenes and structurally modified derivatives: selective inhibitors of CYP11B2 for the treatment of congestive heart failure and myocardial fibrosis” (J Med Chem, 2005)
